Common to all, as to format: functional
The test system of test [1] is Rattus norvegicus. The test is described as follows: Retention of tracer Gallium in blood of rats after intravenous administration and Gallium-67 Bis(salicylaldimine) after 120 min. The gist of the method:
(§1)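 Male Sprague-Dawley rats under ether anesthesia received a femoral vein bolus of no-carrier-added 67Ga complex (1–3 μCi, 0.1–0.2 mL; 5% ethanol in 0.16 M NaCl with 5–10% propylene glycol, filtered 0.2 μm). Injected dose was found by weighing the syringe. Rats were decapitated at 1 or 120 min. Organs were blotted, weighed and gamma counted against an injectate standard, giving percent injected dose per organ. Blood was taken as 7% of body mass. Mean ± SD, n = 3–4.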

Test [2] relates to Rattus norvegicus. The test is described as follows: Retention of tracer Gallium in blood of rats after intravenous administration and Gallium-67 Bis(salicylaldimine) after 1 min. The method in brief: as §1
Test [3] concerns Rattus norvegicus. The test is described as follows: Retention of tracer Gallium in heart of rats after intravenous administration and Gallium-67 Bis(salicylaldimine) after 120 min. The method in brief:
as §1

Test [4] concerns Rattus norvegicus. The test is described as follows: Retention of tracer Gallium in heart of rats after intravenous administration and Gallium-67 Bis(salicylaldimine) after 1 min. The gist of the method:
as §1

Test [5] deals with Rattus norvegicus. The test is described as follows: Retention of tracer Gallium in kidney of rats after intravenous administration and Gallium-67 Bis(salicylaldimine) after 1 min. The gist of the method: as §1
Test [6] has as its system Rattus norvegicus. As to the kind of experiment: Retention of tracer Gallium in liver of rats after intravenous administration and Gallium-67 Bis(salicylaldimine) after 1 min. The gist of the method:
as §1

In test [7] the test system is Rattus norvegicus. The test is described as follows: Retention of tracer Gallium in lung of rats after intravenous administration and Gallium-67 Bis(salicylaldimine) after 120 min. The gist of the method: as §1
Test [8] has as its system Rattus norvegicus. The test is described as follows: Retention of tracer Gallium in liver of rats after intravenous administration and Gallium-67 Bis(salicylaldimine) after 120 min. The gist of the method: as §1
Test [9] concerns Rattus norvegicus. The test is described as follows: Retention of tracer Gallium in lung of rats after intravenous administration and Gallium-67 Bis(salicylaldimine) after 1 min. The gist of the method:
as §1

Test [10] can be described thus: Ratio of retention of tracer Gallium in Heart to blood was determined after intravenous administration to rats after 120 min. The gist of the method: (§2)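 Heart-to-liver and heart-to-blood ratios were calculated from percent injected dose per gram of tissue. No-carrier-added 67Ga complex (1–3 μCi, 0.1–0.2 mL) in 5% ethanol/saline with 5–10% propylene glycol, radiochemical purity >98%, was given as a femoral vein bolus to male Sprague-Dawley rats under ether anesthesia. Rats were decapitated at 1, 15 or 120 min and tissues gamma counted. Mean ± SD, n = 3–4.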

Test [11] can be described thus: Ratio of retention of tracer Gallium in Heart to Liver was determined after intravenous administration to rats after 120 min. The method in brief: as §2
Test [12] is described as follows: Ratio of retention of tracer Gallium in Heart to Liver was determined after intravenous administration to rats after 15 min. The method in brief:
as §2

Test [13] is described as follows: Ratio of retention of tracer Gallium in Heart to Liver was determined after intravenous administration to rats after 1 min. The method in brief:
as §2

The nature of test [14]: Ratio of retention of tracer Gallium in Heart to blood was determined after intravenous administration to rats after 15 min. The gist of the method: as §2
Test [15] can be described thus: Ratio of retention of tracer Gallium in Heart to blood was determined after intravenous administration to rats after 1 min. The gist of the method: as §2
Test [16] has as its system Rattus norvegicus. As to the kind of experiment: Retention of tracer Gallium in kidney of rats after intravenous administration and Gallium-67 Bis(salicylaldimine) after 120 min. The method in brief: as §1
For test [17], the system named is Rattus norvegicus. As to the kind of experiment: Retention of tracer Gallium in kidney of rats after intravenous administration and Gallium-67 Bis(salicylaldimine) after 120 min was determined. The method in brief:
as §1

Test [18] concerns Rattus norvegicus. As to the kind of experiment: Retention of tracer Gallium in kidney of rats after intravenous administration and Gallium-67 Bis(salicylaldimine) after 1 min was determined. The gist of the method:
as §1

Injected dose and Ratio data for eleven compounds are collected here from ChEMBL document CHEMBL1127808, “Structure-distribution relationships for metal-labeled myocardial imaging agents: comparison of a series of cationic gallium (III) complexes with hexadentate bis(salicylaldimine) ligands” (J Med Chem, 1994).

Consider `CCN(CC)c1ccc(/C=N\CC(C)(C)CNCCNCC(C)(C)C/N=C/c2ccc(N(CC)CC)cc2O)c(O)c1`, for which the Injected dose in [1] was found to be 1.06%; in test [2] it was 30.6%; in test [3] it was 0.4%; in [4], 0.66%; in test [5], 4.25%; in [6] it was 47%. Besides, the Injected dose in [7] stood at 1.31%; in test [8], 11.1%; in [9], 5.3%; in test [16], 5.17%. Further, the Ratio in test [10] amounted to 8.1; in test [11], 0.5; in test [12], 0.13; in [13], 0.17; in [14] it was 1.9; in [15], 0.45.

Take `COc1cc(O)c(/C=N/CCCNCCNCCC/N=C/c2c(O)cc(OC)cc2OC)c(OC)c1`: the Injected dose is 0.33% in test [1]; 8.49% in test [2]; 0.86% in test [3]; 1.04% in test [4]; 5.26% in test [5]; 43% in test [6]. Further, the Injected dose worked out at 0.52% in test [7], 3.1% in [8], 0.92% in test [9] and 2.17% in [16]. The Ratio was found to be 45.6 in test [10]; 4.1 in test [11]; 0.56 in test [12]; 0.32 in [13]; 18.1 in test [14]; 2.3 in test [15].

As for `CCN(CC)c1ccc(/C=N/CCCNCCNCCC/N=C/c2ccc(N(CC)CC)cc2O)c(O)c1`, the Injected dose was determined as 1.27% in [1]; 11.1% in test [2]; 0.65% in [3]; 0.69% in [4]; 6.33% in [5]; 38.1% in [6]. Besides, the Injected dose was found to be 0.67% in test [7], 9.7% in test [8], 1.26% in test [9] and 4.67% in test [16]. Besides, the Ratio in test [10] came out at 9.2; in [11], 0.86; in [12], 0.28; in test [13] it was 0.24; in test [14], 4.5; in [15], 1.22.

Regarding `COc1ccc(/C=N/CCCNCCNCCC/N=C/c2ccc(OC)cc2O)c(O)c1`, the Injected dose in [1] is listed as 0.42%; in [2] it was 4.44%; in test [3], 0.65%; in test [4], 0.67%; in test [5], 8.42%; in test [6] it was 25.2%. In addition, the Injected dose in [7] was determined as 0.38%; in test [8], 5.1%; in test [9] it was 1.05%; in test [16] it was 1.69%. Further, the Ratio in test [10] was determined as 30.6; in test [11], 1.6; in [12], 0.62; in [13], 0.32; in test [14], 17.6; in test [15], 2.99.

For the compound `CCOc1cc(C)c(/C=N/CCCNCCNCCC/N=C/c2c(C)cc(OCC)cc2O)c(O)c1`, the Injected dose is on record as 0.42% in test [1]; 7.73% in test [2]; 0.87% in test [3]; 0.91% in [4]; 5.24% in test [5]; 29.5% in test [6]. In addition, the Injected dose was 0.49% in test [7], 3% in test [8], 0.8% in [9] and 2.42% in test [16]. In addition, the Ratio amounted to 40.5 in [10]; 2.7 in test [11]; 0.73 in test [12]; 0.29 in test [13]; 20.9 in [14]; 2.2 in test [15].

Take `CC(C)c1ccc(O)c(/C=N/CCCNCCNCCC/N=C/c2cc(C(C)C)ccc2O)c1`: the Injected dose in test [1] was 1.21%; in test [2] it was 23.4%; in test [3] it was 0.55%; in test [4], 0.67%; in test [5], 6.02%; in test [6] it was 49.2%. Further, the Injected dose in [7] came to 0.36%; in [8], 8.5%; in test [9], 1.06%; in test [16], 3.95%. Besides, the Ratio in [10] turned out to be 8.6; in [11], 0.75; in test [13] it was 0.16; in test [15], 0.54.

Regarding `COc1cc(O)c(/C=N\CC(C)(C)CNCCNCC(C)(C)C/N=C/c2c(O)cc(OC)cc2OC)c(OC)c1`, the Injected dose was 0.45% in [1]; 18.8% in test [2]; 1.01% in test [3]; 1.03% in [4]; 8.33% in test [5]; 50.6% in test [6]. The Injected dose turned out to be 0.64% in test [7], 3.9% in [8], 1.63% in test [9] and 5.4% in test [16]. Besides, the Ratio in [10] is 44.5; in [11] it was 3.24; in [12], 0.32; in test [13], 0.23; in test [14], 9.6; in [15] it was 1.1.

In the case of `COc1ccc(O)c(/C=N/CCCNCCNCCC/N=C/c2cc(OC)ccc2O)c1`, the Injected dose was determined as 1.11% in test [1]; 7.55% in test [2]; 0.23% in test [3]; 0.34% in test [4]; 7.64% in [5]; 26.5% in [6]. The Injected dose is recorded as 0.18% in test [7], 6.8% in test [8], 0.79% in [9] and 1.19% in [16]. For the same compound, the Ratio in [10] was 4.3; in [11], 0.42; in test [12], 0.19; in [13], 0.15; in test [14] it was 2.6; in test [15], 0.89.

For `Oc1ccccc1/C=N/CCCNCCNCCC/N=C/c1ccccc1O`, the Injected dose was 0.64% in test [1]; 4.21% in [2]; 0.41% in [3]; 0.45% in test [4]; 9.84% in test [5]; 26.7% in [6]. Further, the Injected dose in test [7] is 0.28%; in test [8], 5.3%; in [9] it was 1%; in test [16], 1.4%. Further, the Ratio in [10] amounted to 12.2; in test [11] it was 0.9; in test [12], 0.51; in test [13], 0.2; in test [14], 8.3; in test [15], 2.15.

On to `COc1cc(O)c(/C=N/CCCNCCNCCC/N=C/c2cc(C)c(OC)cc2O)cc1C`, for which the Injected dose in test [1] is 0.61%; in test [2], 7.79%; in test [3], 0.89%; in test [4], 0.88%; in [17], 2.74%; in test [18] it was 5.14%. In addition, the Injected dose was found to be 39.5% in test [6], 0.42% in test [7], 5.3% in test [8] and 0.79% in test [9]. In addition, the Ratio in test [10] is 30; in test [11], 1.92; in test [13], 0.14; in test [15] it was 2.1.

For the compound `COc1cc(C)c(/C=N/CCCNCCNCCC/N=C/c2c(C)cc(OC)cc2O)c(O)c1`, the Injected dose in [1] is reported as 0.43%; in test [2], 5.94%; in [3] it was 1.03%; in [4], 1.08%; in [5], 5.39%; in test [6] it was 28.8%. Further, the Injected dose is recorded as 0.55% in [7], 3.4% in [8], 0.88% in test [9] and 1.94% in test [16]. Further, the Ratio in test [10] came out at 45.1; in test [11], 3.6; in test [13] it was 0.45; in [15], 3.4.
